HCT116 PTEN-null = PTEN-deleted cell growth suppression; HCT116 PTEN-null viability, CellTiter-Glo, 60 h; stronger effect = lower value; viability, % at 10 µM; hit rate 1.2% among 140,000; AID 827;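 active = viability at or below a set limit, 4 SD under the median of all tested compounds, cut at about 3.7% in these data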;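 note: PTEN knockout HCT116 line with beta catenin targeted HCT116 as companion control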
H69AR growth 86K = blocks growth of human H69AR lung tumor cells; H69AR lung tumor viability, ATP luminescence, 72 h; stronger effect = lower value; viability, % at 10 µM; hit rate 6% among 85,000; AID 598;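 active = viability at or below 40%; inactive = viability above 40%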;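 note: multidrug resistant small cell line overexpressing MRP-1 efflux transporter; 100% = mean luminescence of untreated control wells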
Calb biofilm kill = kills Candida albicans biofilms; C. albicans biofilm + clotrimazole, Alamar Blue; hit rate 0.14% among 85,000; AID 834; inhibition, % at 6 µM;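 active = inhibition above 20%; inactive = inhibition below 20%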;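 note: preformed 24 hr biofilms exposed to compound for 48 hr; 0% = biofilm without compound and 100% = blank killed by clotrimazole plus chlorhexidine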
HUVEC prolif 384 = blocks proliferation of human endothelial cells; HUVEC proliferation, CellTiter-Glo luminescence, 72 h; stronger effect = lower value; viability, % at 10 µM (by protocol); hit rate 1.1% among 86,000;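 active = viability at or below 30%; inactive = viability above 30%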;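 note: 100% = median luminescence of DMSO-only cell control wells on each plate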
HCT116 bCat-KO = beta-catenin-lacking colon tumor cell growth suppression. HCT116 beta-catenin knockout viability, CellTiter-Glo, 60 h; stronger effect = lower value. viability, % at 10 µM. hit rate 1.5% among 140,000;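 active = viability at or under a set limit, the compound median less 4 SD, cut at about 6% in these data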;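 note: 0% = Hyamine 1622 control at 20 µM and 100% = untreated cell control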
Fibroblast inh = blocks proliferation of human lung fibroblasts. AID 719. viability, % at 10 µM. hit rate 1.1% among 85,000. LL 47 human lung fibroblast viability, ATP luminescence; stronger effect = lower value;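 active = viability at or below 50% in the single dose screen; inactive = viability above 50%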;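 note: compound exposure lasted 72 h before the ATP readout; 100% = median luminescence of untreated cell-only wells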
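Assay system: human lung fibroblast line LL 47, low passage. Input: 1,150 fibroblasts seeded per well. Times: overnight cell rest, 72 h compound treatment at 37 °C. Evaluation: % viability of median cell-only signal. Technique: luminescent ATP detection, CellTiter-Glo. Control set: cell-only wells, no compound.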
* marks the source's active call; other numbers are inactive results; · = no result shown. The sample as a whole holds a higher share of hits than the screen did.

SMILES | HCT116 PTEN-null | H69AR growth 86K | Calb biofilm kill | HUVEC prolif 384 | HCT116 bCat-KO | Fibroblast inh
O=C(CN1CCOCC1)N1CCN(C(=O)CN2CCOCC2)CC1 | · | 100.3 | 4.4 | 108.1 | · | 99.3
O=C(NC1CCCCC1)N1CCCC(c2nc(-c3ccc(S(=O)(=O)N4CCCC4)cc3)no2)C1 (stereo not given) | 63.4 | 34.6* | 4.2 | 88.3 | 68.7 | 88.4
COc1ccc(CNC(=O)C(c2ccc(C)o2)N(Cc2cccs2)C(=O)Cc2cccs2)cc1 (stereo not given) | 52.4 | 23.7* | -0.5 | 71.0 | 66.3 | 96.0
Clc1cc(CSc2ccccc2)nc(-c2ccccc2)n1 | 83.4 | · | · | · | 90.3 | ·
CN(C)CCNC(=O)c1coc(=O)c(Br)c1 | 105.4 | 64.3 | -3.8 | 111.7 | 87.5 | 106.3
Cc1ccc(C2CC2C(=O)NNC(=S)Nc2cccc(Cl)c2)cc1 (stereo not given) | 80.3 | 16.7* | 6.5 | 69.1 | 84.5 | 91.3
CCOC(=O)c1nc(S(C)(=O)=O)ncc1Cl | 24.0 | 1.6* | 9.4 | 77.8 | 20.2 | 65.4
CSc1cc(-c2ccccc2)n(Cc2ccccc2Cl)c(=O)c1C#N | 26.3 | 4.8* | 0.3 | 62.1 | 21.6 | 54.5
CCCC[n+]1ccn(C2=C([O-])c3ccccc3C(=O)/C2=N\S(=O)(=O)c2ccccc2)c1 | 1.6* | 8.6* | 0.5 | 5.1* | 2.1* | 50.4
CC(=O)c1cccc(NC(=O)CSCc2ccccc2)c1 | 99.0 | · | · | · | 107.8 | ·
COc1ccc(-n2nc(C(=O)c3cccs3)cc(-c3nc4ccccc4[nH]3)c2=N)cc1 | 4.3 | 1.4* | 5.4 | 28.8* | 20.5 | 78.2
COc1ccccc1-n1c(=O)oc2ccc(Cl)cc2c1=O | 1.9* | 1.5* | 2.1 | 20.1* | 1.2* | 50.4
CC1(C(=O)N/N=C/c2ccc([N+](=O)[O-])o2)CC1(Br)Br (stereo not given) | 2.5* | · | · | · | 2.6* | ·
CCOc1ccc2[nH]c(=O)c(CN(Cc3ccco3)C(=O)c3ccc(Br)cc3)cc2c1 | 44.9 | 19.0* | -0.4 | 57.5 | 49.2 | 66.0
Cc1ccc2c(c1)c1c3n2CCCNC3CCC1 (stereo not given) | 74.8 | · | · | · | 74.3 | ·
COCCCNC(=O)c1ccc(Cn2c(=O)c3ccccc3n(Cc3cc(C)ccc3C)c2=O)cc1 | 80.3 | 39.2* | 5.3 | 58.0 | 84.2 | 89.5
Nc1ccnc(C(F)(F)F)c1C(=O)c1ccccc1 | 101.2 | 93.2 | 7.8 | 97.6 | 104.4 | 102.7
CCCCCOC(=O)Cn1c(SCC(=O)Nc2ccccc2)nc2c1c(=O)[nH]c(=O)n2C | 85.7 | 31.5* | 6.8 | 77.1 | 94.0 | 96.8
Cc1ccc2c(c1)N(C(=O)c1ccco1)C(C)(C)c1ssc(=S)c1-2 | 66.4 | 99.2 | 64.0* | 88.4 | 79.8 | 82.1
O=C(Nc1ccc2nn(-c3ccccc3)nc2c1)c1ccco1 | 96.7 | 89.3 | 6.5 | 91.1 | 94.2 | 89.7
CCc1cccc(CC)c1NC(=O)COC(=O)c1cccc(-c2ccc(OC(C)=O)cc2)c1 | 90.0 | · | · | · | 92.0 | ·
C=CCn1c(=O)c2c3c(sc2n2c(Nc4ccc(OC)cc4)nnc12)CCCC3 | 61.8 | 90.3 | 2.5 | 77.8 | 73.9 | 95.4
Cc1ccc(-c2onc3ccc(C=O)cc23)cc1 | 36.0 | 33.4* | 2.7 | 57.3 | 24.7 | 91.3
C=CCn1c(SCC(=O)c2[nH]c(C)c(C(=O)OCC)c2C)nc2scc(-c3ccc(OC)cc3)c2c1=O | 1.6* | · | · | · | 1.7* | ·
O=[N+]([O-])c1cc(C(F)(F)F)ccc1Sc1nccn1Cc1ccccc1 | 84.5 | · | · | · | 88.8 | ·
SMILES | HCT116 PTEN-null | H69AR growth 86K | Calb biofilm kill | HUVEC prolif 384 | HCT116 bCat-KO | Fibroblast inh
CCSc1nnc(NC(=O)c2ccccn2)s1 | 6.6 | 17.6* | 3.4 | 44.6 | 10.7 | ·
CCOn1c(=O)c(-c2cc3ccccc3o2)[n+]([O-])c2ccccc21 | 97.3 | 51.0 | 9.9 | 81.1 | 92.1 | 85.8
Fc1ccc(CNc2ncnc3c2cnn3-c2ccccc2)cc1 | 100.0 | 36.5* | 2.0 | 86.0 | 104.3 | 88.3
COC(=O)C1=C(C)OC(N)=C(C#N)C1c1ccccc1 (stereo not given) | 103.8 | 91.2 | 3.4 | 88.5 | 93.8 | 99.7
C/C=C/COC(=O)c1[nH]c2c(c1C)C(=O)CC(c1ccco1)C2 (stereo not given) | 15.1 | 29.5* | 6.6 | 42.2 | 10.2 | 53.0
CCN(CC(O)Cn1c2ccccc2c2ccccc21)S(=O)(=O)c1ccc(C)cc1 (stereo not given) | 57.7 | 26.8* | 0.2 | 27.0* | 74.8 | 101.8
CC1CN(C(=O)/C(C#N)=C2\N=C(NC(=O)c3ccccc3Cl)c3ccccc32)CC(C)O1 (stereo not given) | 91.0 | · | · | · | 86.3 | ·
CCOC(=O)c1ccc(NC(=O)CCc2nc(-c3ccc(Cl)cc3)no2)cc1 | 11.1 | 24.2* | 1.4 | 57.1 | 14.8 | 91.6
